Reference: ChEMBL document CHEMBL1155027, “Synthesis and proteasome inhibition of glycyrrhetinic acid derivatives” (Bioorg Med Chem, 2008)
The source made the active and inactive calls. The rule behind the calls is not given here. Residues, ends and D or L forms follow the SMILES beside them.

Columns and labels:
[1] = Inhibition of chymotrypsin-like activity of human 20S proteasome
[2] = Inhibition of trypsin-like activity of human 20S proteasome
In short: (§1)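 Purified human 20S proteasome assayed with the activator PA28 (16 µg/ml) and fluorogenic substrates: Suc-Leu-Leu-Val-Tyr-AMC for chymotrypsin-like, Bz-VGR-AMC for trypsin-like, and (Z)-LLE-bNA for caspase-like activity. Fluorescence was read at 360/460 nm across a range of inhibitor concentrations. IC50 is the concentration that halves reaction velocity (ΔRFU/min), taken from a plot of velocity against log concentration.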

[3] = Inhibition of caspase-like activity of human 20S proteasome; in short: as §1
MT4 [4] = test: Inhibition of chymotrypsin-like activity of 20S proteasome in human MT4 cells at 0.25 uM after 3 hrs; format: cell-based
MT4 [5] = test: Inhibition of TNF-alpha-induced 20S proteasome degradation of IkappaBalpha in human MT4 cells at 1.6 uM after 3 hrs by Western blot analysis; format: cell-based
In short: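 MT4 cells pretreated with inhibitor 3 h, then TNFα 10 ng/ml for 30 min; cytosolic proteins resolved on 12% SDS-PAGE, transferred to nitrocellulose and Western blotted for IκBα, with β-actin as loading reference.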

Row | SMILES | IC50 [1] [µM] | further results
1 | CC(C)CC(NC(=O)[C@@]1(C)CC[C@]2(C)CC[C@]3(C)C(=CC(=O)[C@@H]4[C@@]5(C)CC[C@H](OC(=O)CC(C)(C)C(=O)O)C(C)(C)[C@@H]5CC[C@]43C)[C@@H]2C1)C(=O)O (stereo partly specified) | 3.09 | 
2 | CC(C)(CC(=O)O)CC(=O)O[C@H]1CC[C@]2(C)[C@H]3C(=O)C=C4[C@@H]5C[C@@](C)(C(=O)O)CC[C@]5(C)CC[C@@]4(C)[C@]3(C)CC[C@H]2C1(C)C | 6.86 | 
3 | CC1(C)[C@@H](OC(=O)c2ccc(C(=O)O)cc2)CC[C@]2(C)[C@H]3C(=O)C=C4[C@@H]5C[C@@](C)(C(=O)O)CC[C@]5(C)CC[C@@]4(C)[C@]3(C)CC[C@@H]12 | 0.31 | 
4 | CC1(C)[C@@H](OC(=O)COCC(=O)O)CC[C@]2(C)[C@H]3C(=O)C=C4[C@@H]5C[C@@](C)(C(=O)O)CC[C@]5(C)CC[C@@]4(C)[C@]3(C)CC[C@@H]12 | 1.93 | 
5 | COC(=O)C(CC(C)C)NC(=O)[C@@]1(C)CC[C@]2(C)CC[C@]3(C)C(=CC(=O)[C@@H]4[C@@]5(C)CC[C@H](OC(C)=O)C(C)(C)[C@@H]5CC[C@]43C)[C@@H]2C1 (stereo partly specified) | > 40 | 
6 | CSCC[C@@H](C=O)NC(=O)[C@H](CC(C)C)NC(=O)[C@H](CC(C)C)NC(C)=O (Ac-Leu-Leu-Met-aldehyde) | 5.25 | IC50 [2]: > 25 µM; IC50 [3]: 22.5 µM
7 | CC1(C)[C@@H](OC(=O)CCC(=O)O)CC[C@]2(C)[C@H]3C(=O)C=C4[C@@H]5C[C@@](C)(C(=O)O)CC[C@]5(C)CC[C@@]4(C)[C@]3(C)CC[C@@H]12 [CARBENOXOLONE] | 2.63 | 
8 | CC(C)CC(NC(=O)[C@@]1(C)CC[C@]2(C)CC[C@]3(C)C(=CC(=O)[C@@H]4[C@@]5(C)CC[C@H](O)C(C)(C)[C@@H]5CC[C@]43C)[C@@H]2C1)C(=O)O (stereo partly specified) | > 40 | 
9 | CC(=O)O[C@H]1CC[C@]2(C)[C@H]3C(=O)C=C4[C@@H]5C[C@@](C)(C(=O)O)CC[C@]5(C)CC[C@@]4(C)[C@]3(C)CC[C@H]2C1(C)C [ACETOXOLONE] | > 40 | 
10 | CC(C(=O)O)C(C)C(=O)O[C@H]1CC[C@]2(C)[C@H]3C(=O)C=C4[C@@H]5C[C@@](C)(C(=O)O)CC[C@]5(C)CC[C@@]4(C)[C@]3(C)CC[C@H]2C1(C)C (stereo partly specified) | 8.7 | 
11 | CC(=O)Cc1ccc(OCC(=O)O[C@H]2CC[C@]3(C)[C@H]4C(=O)C=C5[C@@H]6C[C@@](C)(C(=O)O)CC[C@]6(C)CC[C@@]5(C)[C@]4(C)CC[C@H]3C2(C)C)cc1 | 2.27 | 
12 | CCC(=O)O[C@H]1CC[C@]2(C)[C@H]3C(=O)C=C4[C@@H]5C[C@@](C)(C(=O)O)CC[C@]5(C)CC[C@@]4(C)[C@]3(C)CC[C@H]2C1(C)C | > 40 | 
13 | CC1(C)[C@@H](O)CC[C@]2(C)[C@H]3C(=O)C=C4[C@@H]5C[C@@](C)(C(=O)O)CC[C@]5(C)CC[C@@]4(C)[C@]3(C)CC[C@@H]12 [ENOXOLONE] | 22.3 | IC50 [2]: > 40 µM; IC50 [3]: > 40 µM
14 | CC(=O)N[C@@H](CSC(=O)C1([C@@H](O)C(C)C)NC(=O)[C@H](C)[C@@H]1O)C(=O)O (single isomer, unassigned) [LACTACYSTIN] |  | IC50 [2]: > 30 µM; IC50 [3]: > 30 µM
15 | CC1(C)[C@@H](OC(=O)c2ccccc2)CC[C@]2(C)[C@H]3C(=O)C=C4[C@@H]5C[C@@](C)(C(=O)O)CC[C@]5(C)CC[C@@]4(C)[C@]3(C)CC[C@@H]12 | 2.08 | 
16 | CC1(C)[C@@H](OC(=O)c2cccc(C(=O)O)c2)CC[C@]2(C)[C@H]3C(=O)C=C4[C@@H]5C[C@@](C)(C(=O)O)CC[C@]5(C)CC[C@@]4(C)[C@]3(C)CC[C@@H]12 | 0.22 | IC50 [2]: 2.91 µM; IC50 [3]: 3.56 µM; inhibition (MT4 [4]): 50%; Activity (MT4 [5]): Active

The remaining compounds from weak to strong by IC50 [1], led by results:

Row | IC50 [1] [µM] | SMILES | further results
17 | 1.92 | CC(C)C(=O)O[C@H]1CC[C@]2(C)[C@H]3C(=O)C=C4[C@@H]5C[C@@](C)(C(=O)O)CC[C@]5(C)CC[C@@]4(C)[C@]3(C)CC[C@H]2C1(C)C | 
18 | 1.78 | CC1(C)[C@@H](OC(=O)Cc2ccc(CC(=O)O)cc2)CC[C@]2(C)[C@H]3C(=O)C=C4[C@@H]5C[C@@](C)(C(=O)O)CC[C@]5(C)CC[C@@]4(C)[C@]3(C)CC[C@@H]12 | 
19 | 1.39 | CC1(C)[C@@H](OC(=O)CCCC(=O)O)CC[C@]2(C)[C@H]3C(=O)C=C4[C@@H]5C[C@@](C)(C(=O)O)CC[C@]5(C)CC[C@@]4(C)[C@]3(C)CC[C@@H]12 | 
20 | 1.05 | CC1(C)[C@@H](OC(=O)Cc2cccc(CC(=O)O)c2)CC[C@]2(C)[C@H]3C(=O)C=C4[C@@H]5C[C@@](C)(C(=O)O)CC[C@]5(C)CC[C@@]4(C)[C@]3(C)CC[C@@H]12 | 
21 | 0.87 | CC(C)(CC(=O)O[C@H]1CC[C@]2(C)[C@H]3C(=O)C=C4[C@@H]5C[C@@](C)(C(=O)O)CC[C@]5(C)CC[C@@]4(C)[C@]3(C)CC[C@H]2C1(C)C)C(=O)O | 
22 | 0.35 | CC1(C)[C@@H](OC(=O)C/C=C/CC(=O)O)CC[C@]2(C)[C@H]3C(=O)C=C4[C@@H]5C[C@@](C)(C(=O)O)CC[C@]5(C)CC[C@@]4(C)[C@]3(C)CC[C@@H]12 | IC50 [2]: 19.3 µM; IC50 [3]: 26.5 µM
23 | 0.29 | CC1(C)[C@@H](OC(=O)CCCCC(=O)O)CC[C@]2(C)[C@H]3C(=O)C=C4[C@@H]5C[C@@](C)(C(=O)O)CC[C@]5(C)CC[C@@]4(C)[C@]3(C)CC[C@@H]12 | IC50 [2]: 3.32 µM; IC50 [3]: 5.02 µM
